Data published in ChEMBL document CHEMBL1138555, “N-acylated and N,N'-diacylated imidazolidine-2-thione derivatives and N,N'-diacylated tetrahydropyrimidine-2(1H)-thione analogues: synthesis and antiproliferative activity” (Eur J Med Chem, 2009).

How the values were obtained:
IGROV-1 = test: Growth inhibition of human IGROV1 cells after 48 hrs by sulforhodamine B assay; type: functional; conditions: IGROV-1, 48 h
Method in brief: (§1)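 NCI screen panel. Five 10-fold concentrations from 10^-4 to 10^-8 M. Exposure for the last 48 h of a 72 h incubation. Growth estimated by sulforhodamine B protein assay. GI50 is the concentration giving 50% growth inhibition. Where that level was not reached or was exceeded, the value is given as above or below the highest or lowest concentration tested.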

HOP-92 = test: Growth inhibition of human HOP92 cells after 48 hrs by sulforhodamine B assay; type: functional; conditions: HOP-92, 48 h; method in brief: as §1
DU-145 = test: Growth inhibition of human DU145 cells after 48 hrs by sulforhodamine B assay; type: functional; conditions: DU-145, 48 h; method in brief: as §1
786-0 = test: Growth inhibition of human 786-0 cells after 48 hrs by sulforhodamine B assay; type: functional; conditions: 786-0, 48 h; method in brief: as §1
SF-295 = test: Growth inhibition of human SF295 cells after 48 hrs by sulforhodamine B assay; type: functional; conditions: SF-295, 48 h; method in brief: as §1
SK-OV-3 = test: Growth inhibition of human SKOV3 cells after 48 hrs by sulforhodamine B assay; type: functional; conditions: SK-OV-3, 48 h; method in brief: as §1
RXF 393 = test: Growth inhibition of human RXF393 cells after 48 hrs by sulforhodamine B assay; type: functional; conditions: RXF 393, 48 h; method in brief: as §1
NCI-H322M = test: Growth inhibition of human NCI-H322M cells after 48 hrs by sulforhodamine B assay; type: functional; method in brief: as §1
HL-60(TB) = test: Growth inhibition of human HL-60(TB) cells after 48 hrs by sulforhodamine B assay; type: functional; conditions: HL-60, 48 h
Method in brief: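 NCI 60-cell-line screen protocol: cells exposed to compound at five 10-fold dilutions from 10^-4 to 10^-8 M for the last 48 h of a 72 h incubation. Sulforhodamine B protein assay estimated viability/growth. GI50 (50% growth inhibition) derived; where not reached or exceeded, reported as greater or less than the highest or lowest concentration tested.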

Malme-3M = test: Growth inhibition of human MALME-3M cells after 48 hrs by sulforhodamine B assay; type: functional; method in brief: as §1
NCI-H23 = test: Growth inhibition of human NCI-H23 cells after 48 hrs by sulforhodamine B assay; type: functional; conditions: NCI-H23, 48 h; method in brief: as §1
MDA-MB-231 = test: Growth inhibition of human MDA-MB-231 cells after 48 hrs by sulforhodamine B assay; type: functional; conditions: MDA-MB-231, 48 h; method in brief: as §1
U-251 = test: Growth inhibition of human U251 cells after 48 hrs by sulforhodamine B assay; type: functional; conditions: U-251, 48 h
Method in brief: (§2)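 NCI in vitro panel screen. Compounds tested at five 10-fold dilutions, 10^-4 to 10^-8 M. Cells in 96-well plates were exposed for the last 48 h of a 72 h incubation. Viability/growth was read by sulforhodamine B protein assay. GI50 is the concentration giving 50% growth inhibition. Values beyond the tested range are reported as greater or less than the maximum or minimum concentration.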

HCT-116 = test: Growth inhibition of human HCT116 cells after 48 hrs by sulforhodamine B assay; type: functional; conditions: HCT-116, 48 h; method in brief: as §1
MCF7 = test: Growth inhibition of human MCF7 cells after 48 hrs by sulforhodamine B assay; type: functional; conditions: MCF7, 48 h; method in brief: as §1
SF-539 = test: Growth inhibition of human SF539 cells after 48 hrs by sulforhodamine B assay; type: functional; conditions: SF-539, 48 h; method in brief: as §1
TK-10 = test: Growth inhibition of human TK10 cells after 48 hrs by sulforhodamine B assay; type: functional; conditions: TK-10, 48 h; method in brief: as §2
HCT-15 = test: Growth inhibition of human HCT15 cells after 48 hrs by sulforhodamine B assay; type: functional; conditions: HCT-15, 48 h; method in brief: as §1
OVCAR-4 = test: Growth inhibition of human OVCAR4 cells after 48 hrs by sulforhodamine B assay; type: functional; conditions: OVCAR-4, 48 h; method in brief: as §1
PC-3 = test: Growth inhibition of human PC3 cells after 48 hrs by sulforhodamine B assay; type: functional; conditions: PC-3, 48 h; method in brief: as §1
CAKI-1 = test: Growth inhibition of human Caki1 cells after 48 hrs by sulforhodamine B assay; type: functional; conditions: CAKI-1, 48 h; method in brief: as §1
LOX IMVI = test: Growth inhibition of human LOXIMVI cells after 48 hrs by sulforhodamine B assay; type: functional; method in brief: as §1
SN12C = test: Growth inhibition of human SN12C cells after 48 hrs by sulforhodamine B assay; type: functional; method in brief: as §2
NCI-H522 = test: Growth inhibition of human NCI-H522 cells after 48 hrs by sulforhodamine B assay; type: functional; conditions: NCI-H522, 48 h; method in brief: as §1
NCI-H460 = test: Growth inhibition of human NCI-H460 cells after 48 hrs by sulforhodamine B assay; type: functional; conditions: NCI-H460, 48 h; method in brief: as §1
OVCAR-5 = test: Growth inhibition of human OVCAR5 cells after 48 hrs by sulforhodamine B assay; type: functional; conditions: OVCAR-5, 48 h; method in brief: as §1
MDA-MB-435 = test: Growth inhibition of human MDA-MB-435 cells after 48 hrs by sulforhodamine B assay; type: functional; conditions: MDA-MB-435, 48 h; method in brief: as §1
UACC-62 = test: Growth inhibition of human UACC62 cells after 48 hrs by sulforhodamine B assay; type: functional; conditions: UACC-62, 48 h; method in brief: as §2
HT-29 = test: Growth inhibition of human HT-29 cells after 48 hrs by sulforhodamine B assay; type: functional; conditions: HT-29, 48 h; method in brief: as §1
MT4 = test: Antiproliferative activity against human MT4 cells assessed as reduction of growth by MTT assay; type: functional, cell-based
Method in brief: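 MT-4 lymphoblastoid T cells (ATCC) in RPMI 1640 with 10% FCS, penicillin/streptomycin, checked for mycoplasma. 1 × 10⁴ mock-infected cells per well with serial dilutions from a 100 mM DMSO stock. Incubated 4 days at 37 °C, viable cells counted by MTT. IC50 versus untreated controls by linear regression. Mean of three separate experiments.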

KM12 = test: Growth inhibition of human KM12 cells after 48 hrs by sulforhodamine B assay; type: functional; conditions: KM12, 48 h; method in brief: as §1
BT-549 = test: Growth inhibition of human BT549 cells after 48 hrs by sulforhodamine B assay; type: functional; conditions: BT-549, 48 h; method in brief: as §1
OVCAR-3 = test: Growth inhibition of human OVCAR-3 cells after 48 hrs by sulforhodamine B assay; type: functional; conditions: OVCAR-3, 48 h; method in brief: as §1
UO-31 = test: Growth inhibition of human UO31 cells after 48 hrs by sulforhodamine B assay; type: functional; conditions: UO-31, 48 h; method in brief: as §2
M14 = test: Growth inhibition of human M14 cells after 48 hrs by sulforhodamine B assay; type: functional; conditions: M14, 48 h; method in brief: as §1
SW-620 = test: Growth inhibition of human SW620 cells after 48 hrs by sulforhodamine B assay; type: functional; conditions: SW-620, 48 h; method in brief: as §2
SF-268 = test: Growth inhibition of human SF268 cells after 48 hrs by sulforhodamine B assay; type: functional; conditions: SF-268, 48 h; method in brief: as §1
HCC 2998 = test: Growth inhibition of human HCC2998 cells after 48 hrs by sulforhodamine B assay; type: functional; conditions: HCC 2998, 48 h; method in brief: as §1
SK-MEL-2 = test: Growth inhibition of human SK-MEL-2 cells after 48 hrs by sulforhodamine B assay; type: functional; conditions: SK-MEL-2, 48 h; method in brief: as §1
SK-MEL-28 = test: Growth inhibition of human SK-MEL-28 cells after 48 hrs by sulforhodamine B assay; type: functional; conditions: SK-MEL-28, 48 h; method in brief: as §1

`O=C(c1cccs1)N1CCN(C(=O)c2cccs2)C1=S` was tested, and the GI50 (IGROV-1) was 9.6 µM, the GI50 (HOP-92) was 7.2 µM and the GI50 (DU-145) was 3.3 µM. The GI50 (786-0) was 2.4 µM, the GI50 (SF-295) was 16.7 µM and the GI50 (SK-OV-3) was 15.9 µM. The GI50 (RXF 393) was 2.9 µM, the GI50 (NCI-H322M) was 15.5 µM and the GI50 (HL-60(TB)) was 2.2 µM. It also gave a GI50 (Malme-3M) of 10.3 µM, a GI50 (NCI-H23) of 10.6 µM and a GI50 (MDA-MB-231) of 9.4 µM. It also gave a GI50 (U-251) of 7.9 µM, a GI50 (HCT-116) of 11.4 µM and a GI50 (MCF7) of 3.2 µM. It also gave a GI50 (SF-539) of 1.8 µM, a GI50 (TK-10) of 5.4 µM and a GI50 (HCT-15) of 5.3 µM. The GI50 (OVCAR-4) was 18.8 µM, the GI50 (PC-3) was 6.1 µM and the GI50 (CAKI-1) was 3.4 µM. For the same compound, the GI50 (LOX IMVI) was 2.9 µM, the GI50 (SN12C) was 2.6 µM and the GI50 (NCI-H522) was 3.8 µM. It also gave a GI50 (NCI-H460) of 18.7 µM, a GI50 (OVCAR-5) of 17.1 µM and a GI50 (MDA-MB-435) of 2.8 µM. For the same compound, the GI50 (UACC-62) was 12.3 µM, the GI50 (HT-29) was 11.9 µM and the IC50 (MT4) was 11 µM. The GI50 (KM12) was 3.4 µM, the GI50 (BT-549) was 10 µM and the GI50 (OVCAR-3) was 3.5 µM. For the same compound, the GI50 (UO-31) was 2.3 µM, the GI50 (M14) was 3.6 µM and the GI50 (SW-620) was 4.8 µM. For the same compound, the GI50 (SF-268) was 8.2 µM, the GI50 (HCC 2998) was 8 µM and the GI50 (SK-MEL-2) was 12.6 µM. It also gave a GI50 (SK-MEL-28) of 3.8 µM.

`COc1cc(C(=O)N2CCN(C(=O)c3cc(OC)c(OC)c(OC)c3)C2=S)cc(OC)c1OC` gave a GI50 (IGROV-1) of 24.7 µM, a GI50 (HOP-92) of 16.1 µM and a GI50 (DU-145) of 13.6 µM. It also gave a GI50 (786-0) of 11.4 µM, a GI50 (SF-295) of 19 µM and a GI50 (SK-OV-3) of 20.2 µM. The GI50 (RXF 393) was 14.3 µM, the GI50 (NCI-H322M) was 17.4 µM and the GI50 (HL-60(TB)) was 16 µM. The GI50 (Malme-3M) was 13.4 µM, the GI50 (NCI-H23) was 18.7 µM and the GI50 (MDA-MB-231) was 16.7 µM. It also gave a GI50 (U-251) of 16.3 µM, a GI50 (HCT-116) of 18.2 µM and a GI50 (MCF7) of 5.2 µM. For the same compound, the GI50 (SF-539) was 14.5 µM, the GI50 (TK-10) was 17 µM and the GI50 (HCT-15) was 20.2 µM. The GI50 (OVCAR-4) was 16.9 µM, the GI50 (PC-3) was 15 µM and the GI50 (CAKI-1) was 12.3 µM. For the same compound, the GI50 (LOX IMVI) was 15.4 µM, the GI50 (SN12C) was 17.1 µM and the GI50 (NCI-H522) was 3.7 µM. For the same compound, the GI50 (NCI-H460) was 27.2 µM, the GI50 (OVCAR-5) was 23.2 µM and the GI50 (MDA-MB-435) was 13.1 µM. The GI50 (UACC-62) was 14.9 µM, the GI50 (HT-29) was 22.7 µM and the IC50 (MT4) was 7 µM. For the same compound, the GI50 (KM12) was 14.2 µM, the GI50 (BT-549) was 17.4 µM and the GI50 (OVCAR-3) was 15.2 µM. For the same compound, the GI50 (UO-31) was 0.2 µM, the GI50 (M14) was 16.8 µM and the GI50 (SW-620) was 20.3 µM. For the same compound, the GI50 (SF-268) was 11.5 µM, the GI50 (HCC 2998) was 19 µM and the GI50 (SK-MEL-2) was 16.3 µM. The GI50 (SK-MEL-28) was 17.2 µM.
